Laboratory results from ChEMBL document CHEMBL3352720, “Novel alkylphospholipid-DTC hybrids as promising agents against endocrine related cancers acting via modulation of Akt-pathway” (Eur J Med Chem, 2014).
The source made the active and inactive calls. The calls are words filed in the database; no cut-off is given here.

Assays:
[1] = system: HEK293; test: Antiproliferative activity against HEK293 cells assessed as inhibition of cell proliferation incubated for 18 hrs followed by MTT addition for 4 hrs by MTT assay; assay type: cell-based; details: Homo sapiens
Procedure, shortened: (§1)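 MTT assay. Cells were grown in DMEM with 10% FBS at 37 °C, 5% CO2, 90% relative humidity. 1 × 10⁴ cells per well were seeded and held 24 h, then exposed to compounds diluted in culture medium for 18 h. MTT (5 mg/mL stock) was added for a further 4 h.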

[2] = system: MCF7; test: Down-regulation of cyclin A1 mRNA expression in human MCF7 cells at 2 to 10 uM incubated for 24 hrs by quantitative real time PCR method; assay type: functional, cell-based
Procedure, shortened: (§2)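 MCF-7 cells in DMEM/10% FBS were treated for 24 h at the indicated concentrations, then harvested, and mRNA levels were determined by qPCR.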

[3] = system: MCF7; test: Induction of cell cycle arrest in human MCF7 cells assessed as accumulation at G2/M phase at 7 uM incubated for 24 hrs by propidium iodide staining based FACS assay (reference value: 1.47%); assay type: functional
[4] = system: MCF7; test: Down-regulation of Bcl-2 mRNA expression in human MCF7 cells at 2 to 10 uM incubated for 24 hrs by quantitative real time PCR method; assay type: functional, cell-based; procedure, shortened: as §2
[5] = system: MCF7; test: Induction of apoptosis in human MCF7 cells assessed as viable cells level at 7 uM incubated for 24 hrs by annexin-V and propidium iodide staining based flow cytometry (reference value: 89.58%); assay type: functional
[6] = system: MCF7; test: Potency index, ratio of IC50 for miltefosine to IC50 for test compound against human MCF7 cells by MTT assay; assay type: functional
[7] = system: MDA-MB-231; test: Inhibition of AKT Ser473 phosphorylation in human MDA-MB-231 cells at 2 uM incubated for 24 hrs by Western blotting method; assay type: cell-based
Procedure, shortened: (§3)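 After 24 h treatment, cells were washed in ice-cold PBS and lysed in RIPA buffer. Protein was measured by Bradford, equal amounts run on SDS-PAGE and transferred to PVDF. Blots were probed for p-Akt (Ser473) and total Akt, then 1 h with 1:5000 HRP anti-mouse IgG, with chemiluminescent detection. Densitometry was quantified against untreated control.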

[8] = system: MCF7; test: Induction of apoptosis in human MCF7 cells assessed as early apoptotic cells level at 7 uM incubated for 24 hrs by annexin-V and propidium iodide staining based flow cytometry (reference value: 6.42%); assay type: functional
[9] = Antiproliferative activity against human DU145 cells assessed as inhibition of cell proliferation incubated for 18 hrs followed by MTT addition for 4 hrs by MTT assay; assay type: functional, cell-based; details: DU-145; procedure, shortened: as §1
[10] = system: MCF7; test: Induction of cell cycle arrest in human MCF7 cells assessed as accumulation at G0/G1 phase at 7 uM incubated for 24 hrs by propidium iodide staining based FACS assay (reference value: 53.32%); assay type: functional
[11] = system: MCF7; test: Induction of apoptosis in human MCF7 cells assessed as necrotic cells level at 7 uM incubated for 24 hrs by annexin-V and propidium iodide staining based flow cytometry (reference value: 2.15%); assay type: functional
[12] = system: MCF7; test: Induction of mitochondrial membrane potential loss in human MCF7 cells assessed as increase in JC1 dye monomer green fluorescence at 7 uM incubated for 24 hrs by JC1 dye based flow cytometry (reference value: 1.78%); assay type: functional
[13] = system: MCF7; test: Antiproliferative activity against human MCF7 cells assessed as inhibition of cell proliferation incubated for 18 hrs followed by MTT addition for 4 hrs by MTT assay; assay type: functional, cell-based; procedure, shortened: as §1
[14] = system: MCF7; test: Induction of cell cycle arrest in human MCF7 cells assessed as accumulation at sub-diploid phase at 7 uM incubated for 24 hrs by propidium iodide staining based FACS assay (reference value: 7.26%); assay type: functional
[15] = system: MCF7; test: Induction of cell cycle arrest in human MCF7 cells assessed as accumulation at S phase at 7 uM incubated for 24 hrs by propidium iodide staining based FACS assay (reference value: 45.21%); assay type: functional
[16] = system: MCF7; test: Down-regulation of cyclin A2 mRNA expression in human MCF7 cells at 2 to 10 uM incubated for 24 hrs by quantitative real time PCR method; assay type: functional, cell-based; procedure, shortened: as §2
[17] = system: MCF7; test: Induction of apoptosis in human MCF7 cells assessed as late apoptotic cells level at 7 uM incubated for 24 hrs by annexin-V and propidium iodide staining based flow cytometry (reference value: 1.85%); assay type: functional
[18] = system: MDA-MB-231; test: Antiproliferative activity against human MDA-MB-231 cells assessed as inhibition of cell proliferation incubated for 18 hrs followed by MTT addition for 4 hrs by MTT assay; assay type: functional, cell-based; procedure, shortened: as §1
[19] = system: DU-145; test: Inhibition of AKT Ser473 phosphorylation in human DU145 cells at 15 uM incubated for 24 hrs by Western blotting method; assay type: cell-based; procedure, shortened: as §3
[20] = system: DU-145; test: Induction of apoptosis in human DU145 cells assessed as early apoptotic cells level at 15 uM incubated for 24 hrs by annexin-V and propidium iodide staining based flow cytometry (reference value: 2.06%); assay type: functional
[21] = system: DU-145; test: Induction of cell cycle arrest in human DU145 cells assessed as accumulation at S phase at 15 uM incubated for 24 hrs by propidium iodide staining based FACS assay (reference value: 39.44%); assay type: functional
[22] = system: DU-145; test: Induction of cell cycle arrest in human DU145 cells assessed as accumulation at S phase at 10 uM incubated for 24 hrs by propidium iodide staining based FACS assay (reference value: 39.44%); assay type: functional
[23] = system: DU-145; test: Induction of cell cycle arrest in human DU145 cells assessed as accumulation at S phase at 5 uM incubated for 24 hrs by propidium iodide staining based FACS assay (reference value: 39.44%); assay type: functional
[24] = system: DU-145; test: Induction of apoptosis in human DU145 cells assessed as viable cells level at 5 uM incubated for 24 hrs by annexin-V and propidium iodide staining based flow cytometry (reference value: 93.65%); assay type: functional
[25] = system: DU-145; test: Increase in Bax/Bcl-2 expression ratio in human DU145 cells at 15 uM incubated for 24 hrs by Western blotting method; assay type: functional, cell-based
Procedure, shortened: (§4)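 DU-145 cells were exposed for 24 h and lysed in RIPA buffer. Protein was quantified by Bradford, and equal amounts were run on SDS-PAGE, transferred to PVDF and immunoblotted, with chemiluminescent detection. Bax/Bcl-2 ratio was taken from 3 densitometric scans as mean SE versus control.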

[26] = system: DU-145; test: Induction of cell cycle arrest in human DU145 cells assessed as accumulation at G0/G1 phase at 10 uM incubated for 24 hrs by propidium iodide staining based FACS assay (reference value: 53.66%); assay type: functional
[27] = system: DU-145; test: Induction of apoptosis in human DU145 cells assessed as viable cells level at 15 uM incubated for 24 hrs by annexin-V and propidium iodide staining based flow cytometry (reference value: 93.65%); assay type: functional
[28] = system: DU-145; test: Increase in Bax protein expression in human DU145 cells at 5 to 15 uM incubated for 24 hrs by Western blotting method; assay type: functional, cell-based; procedure, shortened: as §4
[29] = system: DU-145; test: Induction of apoptosis in human DU145 cells assessed as necrotic cells level at 10 uM incubated for 24 hrs by annexin-V and propidium iodide staining based flow cytometry (reference value: 1.33%); assay type: functional
[30] = system: DU-145; test: Induction of apoptosis in human DU145 cells assessed as early apoptotic cells level at 10 uM incubated for 24 hrs by annexin-V and propidium iodide staining based flow cytometry (reference value: 2.06%); assay type: functional
[31] = system: DU-145; test: Induction of apoptosis in human DU145 cells assessed as necrotic cells level at 15 uM incubated for 24 hrs by annexin-V and propidium iodide staining based flow cytometry (reference value: 1.33%); assay type: functional
[32] = system: DU-145; test: Induction of mitochondrial membrane potential loss in human DU145 cells assessed as increase in JC1 dye monomer green fluorescence at 10 uM incubated for 24 hrs by JC1 dye based flow cytometry (reference value: 2.81%); assay type: functional
[33] = system: DU-145; test: Induction of apoptosis in human DU145 cells assessed as late apoptotic cells level at 10 uM incubated for 24 hrs by annexin-V and propidium iodide staining based flow cytometry (reference value: 2.96%); assay type: functional
[34] = system: DU-145; test: Induction of apoptosis in human DU145 cells assessed as early apoptotic cells level at 5 uM incubated for 24 hrs by annexin-V and propidium iodide staining based flow cytometry (reference value: 2.06%); assay type: functional
[35] = system: DU-145; test: Induction of apoptosis in human DU145 cells assessed as late apoptotic cells level at 5 uM incubated for 24 hrs by annexin-V and propidium iodide staining based flow cytometry (reference value: 2.96%); assay type: functional
[36] = system: DU-145; test: Induction of cell cycle arrest in human DU145 cells assessed as accumulation at G2/M phase at 15 uM incubated for 24 hrs by propidium iodide staining based FACS assay (reference value: 6.90%); assay type: functional
[37] = system: DU-145; test: Induction of apoptosis in human DU145 cells assessed as late apoptotic cells level at 15 uM incubated for 24 hrs by annexin-V and propidium iodide staining based flow cytometry (reference value: 2.96%); assay type: functional
[38] = system: DU-145; test: Induction of mitochondrial membrane potential loss in human DU145 cells assessed as increase in JC1 dye monomer green fluorescence at 15 uM incubated for 24 hrs by JC1 dye based flow cytometry (reference value: 2.81%); assay type: functional
[39] = system: DU-145; test: Induction of cell cycle arrest in human DU145 cells assessed as accumulation at G2/M phase at 5 uM incubated for 24 hrs by propidium iodide staining based FACS assay (reference value: 6.90%); assay type: functional
[40] = system: DU-145; test: Induction of apoptosis in human DU145 cells assessed as necrotic cells level at 5 uM incubated for 24 hrs by annexin-V and propidium iodide staining based flow cytometry (reference value: 1.33%); assay type: functional
[41] = system: DU-145; test: Induction of cell cycle arrest in human DU145 cells assessed as accumulation at G0/G1 phase at 15 uM incubated for 24 hrs by propidium iodide staining based FACS assay (reference value: 53.66%); assay type: functional
[42] = system: DU-145; test: Induction of apoptosis in human DU145 cells assessed as viable cells level at 10 uM incubated for 24 hrs by annexin-V and propidium iodide staining based flow cytometry (reference value: 93.65%); assay type: functional
[43] = Antiproliferative activity against human PC3 cells assessed as inhibition of cell proliferation incubated for 18 hrs followed by MTT addition for 4 hrs by MTT assay; assay type: functional, cell-based; details: PC-3; procedure, shortened: as §1
[44] = system: DU-145; test: Induction of mitochondrial membrane potential loss in human DU145 cells assessed as increase in JC1 dye monomer green fluorescence at 5 uM incubated for 24 hrs by JC1 dye based flow cytometry (reference value: 2.81%); assay type: functional
[45] = system: DU-145; test: Induction of mitochondrial membrane potential loss in human DU145 cells assessed as increase in JC1 dye monomer green fluorescence incubated for 24 hrs by JC1 dye based flow cytometry; assay type: functional, cell-based
[46] = system: DU-145; test: Potency index, ratio of IC50 for miltefosine to IC50 for test compound against human DU145 cells by MTT assay; assay type: functional
[47] = system: DU-145; test: Induction of cell cycle arrest in human DU145 cells assessed as accumulation at G0/G1 phase at 5 uM incubated for 24 hrs by propidium iodide staining based FACS assay (reference value: 53.66%); assay type: functional
[48] = Reduction in Bcl-2 protein expression in human DU145 cells at 5 to 15 uM incubated for 24 hrs by Western blotting method; assay type: functional, cell-based; details: DU-145
[49] = system: DU-145; test: Induction of cell cycle arrest in human DU145 cells assessed as accumulation at G2/M phase at 10 uM incubated for 24 hrs by propidium iodide staining based FACS assay (reference value: 6.90%); assay type: functional

SMILES: CCCCCCCCCCOP(=O)(O)OCCSC(=S)N1CCCCC1
- IC50 [1]: 70.7 µM
- Activity [2]: Active
- Activity [3]: 0%
- Activity [4]: Active
- Activity [5]: 43.43%
- Ratio IC50 [6]: 5
- inhibition [7]: Active
- Activity [8]: 41.66%
- IC50 [9]: 29.3 µM
- Activity [10]: 60.99%
- Activity [11]: 2.15%
- Activity [12]: 44.62%
- IC50 [13]: 7.24 µM
- Activity [14]: 23.81%
- Activity [15]: 39.01%
- Activity [16]: Active
- Activity [17]: 12.76%
- IC50 [18]: 24.6 µM

SMILES: CCCCCCCCCCCCCCCCOP(=O)(O)OCCSC(=S)N1CCCCC1
- inhibition [19]: Active
- Activity [20]: 12.65%
- Activity [21]: 27.27%
- IC50 [1]: > 100 µM
- Activity [22]: 32.94%
- Activity [23]: 35.26%
- Activity [24]: 86.45%
- Activity [25]: Active
- Activity [26]: 61.15%
- Activity [27]: 78.81%
- Activity [28]: Active
- Activity [29]: 1.4%
- IC50 [9]: 14.7 µM
- Activity [30]: 11.06%
- Activity [31]: 2.21%
- IC50 [13]: 29 µM
- Activity [32]: 30.84%
- Activity [33]: 4.52%
- Activity [34]: 9%
- Activity [35]: 2.91%
- Activity [36]: 5.6%
- Activity [37]: 6.33%
- Activity [38]: 9.29%
- Activity [39]: 5.65%
- Activity [40]: 1.64%
- Activity [41]: 67.13%
- Activity [42]: 83.02%
- IC50 [43]: 34.3 µM
- Activity [44]: 3.68%
- Activity [45]: Dose-dependent effect
- Ratio IC50 [46]: 2
- IC50 [18]: 100 µM
- Activity [47]: 59.09%
- Activity [48]: Active
- Activity [49]: 5.92%
